Results gathered from unrelated publications.
Lines come from different studies, so protocols differ.
Oprd1: Delta-type opioid receptor (Oprd1, Rattus norvegicus, UniProt P33533)
CTSB: Cathepsin B (CTSB, Homo sapiens, UniProt P07858)
MAP4K1: Mitogen-activated protein kinase kinase kinase kinase 1 (MAP4K1, Homo sapiens, UniProt Q92918)

The remaining binding of `C[C@@H](O)[C@@H]1CN([C@H](Cc2ccc3ccccc3c2)CN2CCC[C@H]2CN2CCNC[C@@H]2Cc2ccc3ccccc3c2)CCN1CCC12CC3CC(CC(C3)C1)C2` is reported as 100% (Oprd1; ligand displacement, radioligand; 0.5 µM, 2 h, pH 7.5, cell membranes).
For `CCOC(=O)c1ccc(OC(=O)CCCCCNC(=N)N)cc1`, the inhibition was 0% (CTSB; enzyme activity, inhibitor; 10 µM).
For `CC(C)N1CCC[C@H]1CNC(=O)c1cn(C2CCCC2)c(=O)c2c1c1ccccc1n2C`, the inhibition was 7% (Platelet-activating factor receptor (PTAFR, Homo sapiens, UniProt P25105); ligand displacement, radioligand; 10 µM).
With `CC(C)C[C@H](NC(=O)[C@H]1O[C@@H]1C(=O)O)C(=O)NCCCCN=C(N)N` the inhibition was 97% (CTSB; enzyme activity, inhibitor; 50 nM).
The remaining binding of `CC[C@@H](C)[C@@H]1CN([C@@H](CC2CCCCC2)CN2CCC[C@H]2CN2CCNC[C@@H]2CO)CCN1CCc1ccc(Cl)c(Cl)c1` is reported as 94% (Oprd1; ligand displacement, radioligand; 0.5 µM, 2 h, pH 7.5, cell membranes).
For `Cc1nn(C)cc1-c1nc2c(N3CCN(Cc4ccc(Cl)cc4)CC3)c(Cl)cnc2[nH]1`, the remaining binding was 94% (Myosin light chain kinase family member 4 (MYLK4, Homo sapiens, UniProt Q86YV6); binding, competition with immobilised ligand; 1 µM).
`C[C@@H](O)[C@@H]1CN([C@H](Cc2ccc3ccccc3c2)CN2CCC[C@H]2CN2CCNC[C@@H]2Cc2ccc3ccccc3c2)CCN1CCc1ccc(Cl)c(Cl)c1` has a remaining binding of 105% (Oprd1; ligand displacement, radioligand; 0.5 µM, 2 h, pH 7.5, cell membranes).
`Nc1ncc(-c2nc(N3CCOCC3)nc(N3CCOCC3)n2)c(C(F)F)n1` gave a remaining binding of 100% (Cyclin-dependent kinase 8 (CDK8, Homo sapiens, UniProt P49336); binding, competition with immobilised ligand; 10 µM).
For `CCN(CC)CCCC[C@H](NC(=O)[C@H](CC(C)C)NC(=O)[C@H](C)NC(=O)[C@H](Cc1ccccc1)NC(=O)c1ccc(C(C)(C)C)cc1)C(=O)N[C@@H](CO)C(=O)OC`, the remaining binding was 92.2% (5-hydroxytryptamine receptor 7 (HTR7, Homo sapiens, UniProt P34969); ligand displacement, radioligand; 10 µM).
`C#Cc1n[nH]c2c(-c3cn(C(C)c4ccccn4)c(=O)[nH]c3=O)cc(F)cc12` (stereo not shown) has an inhibition of 6.2% (Cyclin-dependent kinase 8, with cyclin C (CDK8, Homo sapiens, UniProt P49336); enzyme activity, inhibitor; 1 µM).
`CCCC[C@H]1CNCCN1C[C@@H]1CCCN1C[C@@H](Cc1ccc2ccccc2c1)N1CCN(CCC23CC4CC(CC(C4)C2)C3)[C@H]([C@@H](C)O)C1` has a remaining binding of 87.3% (Oprd1; ligand displacement, radioligand; 0.5 µM, 2 h, pH 7.5, cell membranes).
The inhibition of `C#Cc1n[nH]c2c(-c3cn([C@@H](C)c4ccccc4)c(=O)[nH]c3=O)cc(F)cc12` is reported as 2.7% (MAP4K1; enzyme activity, inhibitor; 0.1 µM).
With `CN1CCN(c2ccc(Nc3nccc(-c4ccccc4)n3)cc2C(F)(F)F)CC1` the remaining signal was 100% (Cyclin-dependent kinase 2 homolog (CRK2, Plasmodium falciparum, UniProt P61075); cell-free assay; 10 µM).
With `COc1ncccc1-c1cnn2ccc(N3CCN(C(=O)OC(C)C)CC3)nc12` the remaining binding was 80% (MAP4K1; binding, competition with immobilised ligand; 1 µM).
With `OC[C@H]1CNCCN1C[C@@H]1CCCN1C[C@H](CC1CCCCC1)N1CCN(CCC23CC4CC(CC(C4)C2)C3)[C@H](Cc2ccc(O)cc2)C1` the remaining binding was 96.1% (Oprd1; ligand displacement, radioligand; 0.5 µM, 2 h, pH 7.5, cell membranes).
For `CC[C@H](NC(=O)OCc1ccccc1)C(=O)N[C@H](C(=O)N[C@@H](CC(C)C)C(=O)N(C)N(C#N)CCC(N)=O)C(C)(C)C`, the kon was 8400 M⁻¹ s⁻¹ (CTSB; enzyme activity, inhibitor).
